We go through one compound from ChEMBL document CHEMBL4699485, “Discovery and Development of SPR519 as a Potent, Selective, and Orally Bioavailable Inhibitor of PI3Kα and mTOR Kinases for the Treatment of Solid Tumors” (J Med Chem, 2020).

The target of series [1] is Sphingosine kinase 1 (Homo sapiens) (UniProt Q9NYA1). Briefly: Inhibition of human SPHK1 at 1 uM using fluorescently labeled peptide substrate measured after 3 hrs by microfluidic mobility shift assay relative to control. The method in brief: (§1)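 Single-concentration screen at 1 µM in duplicate, 1% final DMSO. Kinase (typically 1 nM), fluorescently labeled peptide substrate (typically 1 µM), ATP at Km and Mg²⁺ incubated about 3 h at 25 °C, then EDTA-quenched. Substrate and phosphorylated product separated by microfluidic electrophoresis and quantified by fluorescence.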

Series [2] in a line: Toxicity in Swiss mouse assessed as morphological changes in uterus at 30 mg/kg, po administered twice daily via gavage for 5 days and measured post last dose. In kind it is organism-based. The settings on record: in vivo, 120 h, time 5 day. The method in brief:
(§2)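 Female Swiss mice (3 treated, 2 controls) were gavaged twice daily for 5 days, with compound in 0.5% CMC and Tween 80. After the last dosing the animals were sacrificed. Liver, kidney, lung, uterus and brain were excised and inspected visually for morphology and color change.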

For series [3], the target named is Ribosomal protein S6 kinase beta-2 (Homo sapiens) (UniProt Q9UBS0). Put plainly: Inhibition of human RPS6KB2 at 1 uM using fluorescently labeled peptide substrate measured after 3 hrs by microfluidic mobility shift assay relative to control. In a few lines:
as §1

In series [4] the target is Protein kinase C zeta type (Homo sapiens) (UniProt Q05513). Put plainly: Inhibition of human PRKCZ at 1 uM using fluorescently labeled peptide substrate measured after 3 hrs by microfluidic mobility shift assay relative to control. The method in brief:
as §1

Series [5] can be described thus: Toxicity in Swiss mouse assessed as morphological changes in kidney at 30 mg/kg, po administered twice daily via gavage for 5 days and measured post last dose. In kind it is organism-based. The settings on record: in vivo, 120 h, time 5 day. In a few lines:
as §2

Series [6] is described as follows: AUC in Swiss mouse at 10 mg/kg, po via gavage by LC-MS/MS analysis. Also on record: dose 10 mg/kg. In kind it is ADME, organism-based. The settings on record: in vivo. The method in brief:
(§3)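 Female Swiss mice (n=3/group), fasted overnight, given single oral gavage dose in 0.5% CMC/0.5% Tween 80 (10 mL/kg) at 1, 3 or 10 mg/kg. Serial blood sampling at 0.16–8 h into heparinized tubes. Plasma extracted with acetonitrile containing verapamil internal standard and quantified by LC-MS/MS. Cmax, Tmax, AUC and t1/2 derived from the concentration–time profile.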

The target in series [7] is Angiopoietin-1 receptor (Homo sapiens) (UniProt Q02763). Briefly: Inhibition of human TIE2 at 1 uM using fluorescently labeled peptide substrate measured after 3 hrs by microfluidic mobility shift assay relative to control. In a few lines: as §1
A short description of series [8]: Toxicity in Swiss mouse assessed as change in feces at 10 mg/kg, po administered twice daily via gavage for 5 days and measuring daily during compound dosing. The settings on record: in vivo, 120 h, time 5 day. It is filed as organism-based. In a few lines:
(§4)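 Female Swiss mice (3 treated, 2 vehicle controls) received oral gavage twice daily for 5 days, with compound formulated in 0.5% CMC and Tween 80. Body weight, body temperature, body coat, feed intake, eyes, feces and general activity were observed daily.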

Series [9] in a line: Metabolic stability in dog liver microsomes assessed as parent compound remaining at 10 uM remaining after 120 mins in presence of NADPH by HPLC analysis. It is filed as ADME, Canis lupus familiaris, Microsome. Conditions: read-out: Stabilty. In a few lines:
(§5)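 Compound at 10 µM was incubated with 0.5 mg/mL liver microsomes and 1 mM NADPH (final). Samples were taken at 0, 15, 30, 60 and 120 min and stopped with acetonitrile, then centrifuged and the supernatant analysed by HPLC. Percent parent remaining was set relative to the 0 min peak area (100%).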
(Liver microsomes are vesicles of endoplasmic reticulum, rich in cytochrome P450 enzymes.)

Series [10] in a line: Tmax in Swiss mouse at 3 mg/kg, po via gavage by LC-MS/MS analysis. It is filed as ADME, organism-based. The settings on record: in vivo. In a few lines: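 Female Swiss mice (n=3/group) were fasted overnight, then gavaged with compound in 0.5% CMC/0.5% Tween 80 at 10 mL/kg. Serial blood samples at 0.16, 0.5, 1, 2, 4, 6 and 8 h were taken into heparinized tubes and spun to plasma. Plasma was extracted with acetonitrile containing verapamil (400 ng/mL) and quantified by LC-MS/MS against plasma calibration curves. Tmax was derived from the concentration–time profile.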

Series [11] addresses Serine/threonine-protein kinase mTOR (Homo sapiens, UniProt P42345). Put plainly: Inhibition of recombinant human GST-tagged mTOR catalytic domain (1360 to 2549 residues) expressed in baculovirus expression system using GFP-4E-BP1 as substrate preincubated for 15 mins followed by substrate addition and measured after 60 mins by TR-FRET assay. The method in brief: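 Recombinant mTOR (FRAP1) was preincubated 15 min with serially diluted compound (10 µM–0.0005 µM, DMSO) in kinase buffer, 10 µL reaction. GFP-4E-BP1 (400 nM final) and ATP (8 µM final) were added and the reaction ran 1 h at RT. Quench buffer with Tb-anti-p4E-BP1 (pThr46) was added for 1 h at RT. TR-FRET 520/486 nm ratio was fitted by four-parameter sigmoidal regression.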

Series [12] in a line: Toxicity in Swiss mouse assessed as loss of appetite at 10 mg/kg, po administered twice daily via gavage for 5 days and measuring daily during compound dosing. The settings on record: in vivo, 120 h, time 5 day. It is filed as organism-based. The method in brief: as §4
The nature of series [13]: Drug level in Swiss mouse liver at 30 mg/kg, po administered twice daily via gavage for 5 days and measured post last dose by LC-MS/MS analysis. It is filed as ADME, organism-based. Conditions: time 5 day, read-out: Drug uptake. In a few lines: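 Female Swiss mice (n=3) given 30 mg/kg in 0.5% CMC/Tween 80 by oral gavage twice daily for 5 days, with two vehicle controls. After sacrifice, liver, kidney, lung, uterus and brain were collected, homogenized in water and solvent-extracted. Drug concentration (ng/g) measured by LC-MS/MS.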

The target of series [14] is RAC-alpha serine/threonine-protein kinase (Homo sapiens) (UniProt P31749). Briefly: Inhibition of human AKT1 at 1 uM using fluorescently labeled peptide substrate measured after 3 hrs by microfluidic mobility shift assay relative to control. The method in brief: as §1
Series [15] is described as follows: AUC in Swiss mouse at 1 mg/kg, po via gavage by LC-MS/MS analysis. In kind it is ADME, organism-based. Also on record: dose 1 mg/kg. The settings on record: in vivo. In a few lines: as §3
Series [16] has as its target Phosphatidylinositol 4,5-bisphosphate 3-kinase catalytic subunit alpha isoform (Homo sapiens) (UniProt P42336). Briefly: Inhibition of human PI3kalpha at 1 uM using fluorescently labeled peptide substrate measured after 3 hrs by microfluidic mobility shift assay relative to control. The method in brief: as §1
Series [17] concerns the target Cyclin-dependent kinase 7 (Homo sapiens) (UniProt P50613). Briefly: Inhibition of human CDK7 at 1 uM using fluorescently labeled peptide substrate measured after 3 hrs by microfluidic mobility shift assay relative to control. In a few lines:
as §1

The nature of series [18]: Metabolic stability in human liver microsomes assessed as parent compound remaining at 10 uM remaining after 120 mins in presence of NADPH by HPLC analysis. The settings on record: read-out: Stabilty. It is filed as ADME, Microsome. In a few lines:
as §5

A short description of series [19]: Cmax in Swiss mouse at 10 mg/kg, po via gavage by LC-MS/MS analysis. It is filed as ADME, organism-based. Details: route oral, dose 10 mg/kg. Conditions: in vivo. In a few lines:
as §3

A short description of series [20]: Toxicity in Swiss mouse assessed as morphological changes in liver at 30 mg/kg, po administered twice daily via gavage for 5 days and measured post last dose. In kind it is organism-based. The settings on record: in vivo, 120 h, time 5 day. The method in brief: as §2
Series [21] deals with RAC-beta serine/threonine-protein kinase (Homo sapiens) (UniProt P31751). Briefly: Inhibition of human AKT2 at 1 uM using fluorescently labeled peptide substrate measured after 3 hrs by microfluidic mobility shift assay relative to control. The method in brief: as §1
Series [22] is described as follows: Toxicity in Swiss mouse assessed as effect on eyes at 10 mg/kg, po administered twice daily via gavage for 5 days and measuring daily during compound dosing. In kind it is organism-based. The settings on record: in vivo, 120 h, time 5 day. In a few lines:
as §4

Series [23] can be described thus: Cmax in Swiss mouse at 3 mg/kg, po via gavage by LC-MS/MS analysis. Also on record: route oral, dose 3 mg/kg. Conditions: in vivo. In kind it is ADME, organism-based. In a few lines:
as §3

SMILES strings stand for the structures.

Sequence of Sphingosine kinase 1 (Homo sapiens) (Q9NYA1 whole entry): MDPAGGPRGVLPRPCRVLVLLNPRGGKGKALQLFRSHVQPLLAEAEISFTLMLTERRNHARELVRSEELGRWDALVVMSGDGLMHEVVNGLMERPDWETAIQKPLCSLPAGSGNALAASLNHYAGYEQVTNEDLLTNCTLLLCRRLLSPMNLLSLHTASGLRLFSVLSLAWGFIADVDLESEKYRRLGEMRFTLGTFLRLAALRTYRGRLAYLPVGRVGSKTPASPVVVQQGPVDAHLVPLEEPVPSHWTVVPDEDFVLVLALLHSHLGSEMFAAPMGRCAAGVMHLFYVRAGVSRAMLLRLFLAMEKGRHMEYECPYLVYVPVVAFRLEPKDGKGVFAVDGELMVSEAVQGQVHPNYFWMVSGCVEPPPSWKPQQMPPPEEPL
Sequence of Protein kinase C zeta type (Homo sapiens) (Q05513 whole entry): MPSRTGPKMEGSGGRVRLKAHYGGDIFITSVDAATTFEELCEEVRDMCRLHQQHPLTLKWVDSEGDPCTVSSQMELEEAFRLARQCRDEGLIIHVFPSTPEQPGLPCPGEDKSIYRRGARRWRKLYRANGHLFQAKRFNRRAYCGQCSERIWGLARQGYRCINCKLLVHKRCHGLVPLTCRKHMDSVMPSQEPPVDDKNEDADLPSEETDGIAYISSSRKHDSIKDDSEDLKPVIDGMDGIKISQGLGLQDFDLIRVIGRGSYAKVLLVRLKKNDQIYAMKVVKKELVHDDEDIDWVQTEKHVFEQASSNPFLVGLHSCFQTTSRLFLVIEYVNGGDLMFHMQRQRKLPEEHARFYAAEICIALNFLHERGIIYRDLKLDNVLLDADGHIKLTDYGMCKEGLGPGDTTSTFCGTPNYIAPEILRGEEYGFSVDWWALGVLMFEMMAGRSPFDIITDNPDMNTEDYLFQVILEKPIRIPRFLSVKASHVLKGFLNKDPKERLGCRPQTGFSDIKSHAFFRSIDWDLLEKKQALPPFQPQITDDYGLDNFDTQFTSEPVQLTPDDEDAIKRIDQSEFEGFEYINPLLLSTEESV
Sequence of Angiopoietin-1 receptor (Homo sapiens) (Q02763 whole entry): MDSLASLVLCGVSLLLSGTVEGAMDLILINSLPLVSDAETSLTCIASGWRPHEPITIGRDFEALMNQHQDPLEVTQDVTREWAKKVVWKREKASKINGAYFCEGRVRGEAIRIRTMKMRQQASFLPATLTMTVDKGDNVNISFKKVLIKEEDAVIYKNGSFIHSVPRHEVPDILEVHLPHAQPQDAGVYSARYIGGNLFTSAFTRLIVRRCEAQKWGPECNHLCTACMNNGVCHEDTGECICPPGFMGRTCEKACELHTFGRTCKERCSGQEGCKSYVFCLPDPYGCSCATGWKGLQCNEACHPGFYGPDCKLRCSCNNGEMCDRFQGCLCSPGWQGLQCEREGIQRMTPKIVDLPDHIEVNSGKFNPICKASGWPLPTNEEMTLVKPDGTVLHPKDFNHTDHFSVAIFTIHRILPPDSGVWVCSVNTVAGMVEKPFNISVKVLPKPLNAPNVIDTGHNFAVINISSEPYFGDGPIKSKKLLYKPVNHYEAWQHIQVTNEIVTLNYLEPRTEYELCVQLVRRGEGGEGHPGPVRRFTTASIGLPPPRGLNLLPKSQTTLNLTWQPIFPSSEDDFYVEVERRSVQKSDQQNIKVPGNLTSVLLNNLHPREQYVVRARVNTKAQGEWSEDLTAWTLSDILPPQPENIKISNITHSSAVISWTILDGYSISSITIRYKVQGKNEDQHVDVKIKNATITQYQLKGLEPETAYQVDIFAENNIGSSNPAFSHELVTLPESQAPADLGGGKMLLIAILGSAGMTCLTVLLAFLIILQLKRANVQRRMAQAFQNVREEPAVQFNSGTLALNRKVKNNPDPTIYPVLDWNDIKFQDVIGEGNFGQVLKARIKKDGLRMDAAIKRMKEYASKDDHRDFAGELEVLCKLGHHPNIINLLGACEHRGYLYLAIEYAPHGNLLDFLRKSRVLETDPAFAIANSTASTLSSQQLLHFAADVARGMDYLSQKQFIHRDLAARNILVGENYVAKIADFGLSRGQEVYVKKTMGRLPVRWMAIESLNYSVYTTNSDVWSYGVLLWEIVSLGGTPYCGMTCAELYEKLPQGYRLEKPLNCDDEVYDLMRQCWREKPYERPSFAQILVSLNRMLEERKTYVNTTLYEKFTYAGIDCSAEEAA
Sequence of Phosphatidylinositol 4,5-bisphosphate 3-kinase catalytic subunit alpha isoform (Homo sapiens) (P42336 whole entry, canonical isoform): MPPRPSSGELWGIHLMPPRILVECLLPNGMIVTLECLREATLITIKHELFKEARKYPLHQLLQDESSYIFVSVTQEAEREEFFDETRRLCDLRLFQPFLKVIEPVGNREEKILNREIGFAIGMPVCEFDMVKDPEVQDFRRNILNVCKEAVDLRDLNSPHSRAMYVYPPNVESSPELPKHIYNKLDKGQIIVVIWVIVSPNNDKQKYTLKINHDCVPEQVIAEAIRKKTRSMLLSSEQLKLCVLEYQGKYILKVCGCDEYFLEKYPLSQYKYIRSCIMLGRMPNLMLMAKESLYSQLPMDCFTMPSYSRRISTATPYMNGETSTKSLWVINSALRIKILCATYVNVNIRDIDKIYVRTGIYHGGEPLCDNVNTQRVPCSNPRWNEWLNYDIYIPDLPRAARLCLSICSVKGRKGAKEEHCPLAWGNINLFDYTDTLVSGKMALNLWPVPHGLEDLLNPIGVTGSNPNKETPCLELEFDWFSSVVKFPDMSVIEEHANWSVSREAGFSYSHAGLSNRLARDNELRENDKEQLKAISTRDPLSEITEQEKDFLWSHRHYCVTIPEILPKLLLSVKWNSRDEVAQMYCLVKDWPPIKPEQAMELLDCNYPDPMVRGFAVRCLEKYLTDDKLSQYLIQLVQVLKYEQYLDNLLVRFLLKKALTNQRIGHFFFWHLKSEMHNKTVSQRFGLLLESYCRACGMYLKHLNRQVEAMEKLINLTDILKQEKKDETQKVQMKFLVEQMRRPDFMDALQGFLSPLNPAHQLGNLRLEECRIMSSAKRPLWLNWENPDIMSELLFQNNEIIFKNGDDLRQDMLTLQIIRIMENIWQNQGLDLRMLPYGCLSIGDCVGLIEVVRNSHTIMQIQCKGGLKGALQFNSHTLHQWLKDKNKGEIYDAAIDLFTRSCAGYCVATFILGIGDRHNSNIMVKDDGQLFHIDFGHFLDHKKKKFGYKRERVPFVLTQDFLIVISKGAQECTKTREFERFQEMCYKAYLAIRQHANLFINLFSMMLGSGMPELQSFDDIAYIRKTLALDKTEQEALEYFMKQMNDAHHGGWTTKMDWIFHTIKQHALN
Sequence of RAC-alpha serine/threonine-protein kinase (Homo sapiens) (P31749 whole entry): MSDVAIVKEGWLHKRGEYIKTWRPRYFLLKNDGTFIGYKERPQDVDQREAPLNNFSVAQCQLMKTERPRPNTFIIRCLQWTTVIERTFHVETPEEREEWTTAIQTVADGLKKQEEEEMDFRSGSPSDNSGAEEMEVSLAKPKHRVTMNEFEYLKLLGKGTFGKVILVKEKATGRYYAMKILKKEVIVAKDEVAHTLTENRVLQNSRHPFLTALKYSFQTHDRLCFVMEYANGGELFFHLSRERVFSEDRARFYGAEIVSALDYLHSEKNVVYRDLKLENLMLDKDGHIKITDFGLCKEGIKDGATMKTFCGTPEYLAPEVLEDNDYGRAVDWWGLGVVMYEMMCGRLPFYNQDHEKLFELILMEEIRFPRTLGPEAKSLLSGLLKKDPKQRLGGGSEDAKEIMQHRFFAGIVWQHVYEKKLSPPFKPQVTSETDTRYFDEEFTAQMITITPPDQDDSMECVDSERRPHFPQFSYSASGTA
Sequence of Cyclin-dependent kinase 7 (Homo sapiens) (P50613 whole entry): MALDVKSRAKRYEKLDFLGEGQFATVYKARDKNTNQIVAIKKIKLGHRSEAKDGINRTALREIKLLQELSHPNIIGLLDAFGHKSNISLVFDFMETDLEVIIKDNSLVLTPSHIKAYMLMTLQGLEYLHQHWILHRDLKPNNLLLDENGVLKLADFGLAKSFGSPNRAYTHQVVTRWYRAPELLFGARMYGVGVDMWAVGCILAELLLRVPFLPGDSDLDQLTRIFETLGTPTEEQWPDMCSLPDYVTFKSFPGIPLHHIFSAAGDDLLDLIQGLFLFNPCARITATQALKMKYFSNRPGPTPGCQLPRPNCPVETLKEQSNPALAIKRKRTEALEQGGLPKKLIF
Sequence of RAC-beta serine/threonine-protein kinase (Homo sapiens) (P31751 whole entry): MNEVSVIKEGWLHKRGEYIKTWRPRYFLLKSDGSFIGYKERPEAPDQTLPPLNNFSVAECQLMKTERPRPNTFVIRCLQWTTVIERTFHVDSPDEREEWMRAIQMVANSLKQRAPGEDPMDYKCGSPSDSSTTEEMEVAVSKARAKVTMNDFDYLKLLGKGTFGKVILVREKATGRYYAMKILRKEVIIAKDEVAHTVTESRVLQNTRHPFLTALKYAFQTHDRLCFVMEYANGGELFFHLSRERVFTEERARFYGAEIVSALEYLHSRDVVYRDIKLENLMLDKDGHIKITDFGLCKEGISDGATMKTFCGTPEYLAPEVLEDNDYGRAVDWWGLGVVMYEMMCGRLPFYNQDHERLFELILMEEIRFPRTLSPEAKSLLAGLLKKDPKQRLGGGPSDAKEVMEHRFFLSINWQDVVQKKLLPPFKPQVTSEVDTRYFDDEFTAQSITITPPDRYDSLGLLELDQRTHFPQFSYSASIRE
Sequence of Ribosomal protein S6 kinase beta-2 (Homo sapiens) (Q9UBS0 whole entry): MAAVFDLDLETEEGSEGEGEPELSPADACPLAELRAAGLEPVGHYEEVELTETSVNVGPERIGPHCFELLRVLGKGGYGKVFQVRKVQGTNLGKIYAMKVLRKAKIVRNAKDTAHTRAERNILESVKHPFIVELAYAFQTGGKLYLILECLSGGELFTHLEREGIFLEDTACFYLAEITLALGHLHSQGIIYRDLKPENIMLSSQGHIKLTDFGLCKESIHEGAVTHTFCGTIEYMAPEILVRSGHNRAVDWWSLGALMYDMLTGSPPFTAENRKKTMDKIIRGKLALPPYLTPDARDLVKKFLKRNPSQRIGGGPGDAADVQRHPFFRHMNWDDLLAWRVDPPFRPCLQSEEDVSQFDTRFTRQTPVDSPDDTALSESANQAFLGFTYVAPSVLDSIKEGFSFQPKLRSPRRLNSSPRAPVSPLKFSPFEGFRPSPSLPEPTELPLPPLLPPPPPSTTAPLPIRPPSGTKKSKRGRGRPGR

For orientation: inhibition means the relative decrease from the control value, in per cent. Broadly, the AUC is concentration integrated over time. Low values mean less exposure, high ones more exposure. In general, Tmax refers to the time at which the peak concentration occurs. The IC50 is the point on the concentration scale where inhibition reaches its midpoint. Broadly, the Cmax is the highest concentration seen after dosing. Consider `CN(C)C(=O)c1ccc(Oc2nc(-c3cnc(N)s3)nc(N3CCOCC3)n2)cc1`, for which the inhibition in [1] was -1%; in series [3] it was -3%; in [4] it was 0%; in series [7], 1%; in series [14], -1%; in series [16], 86%. In addition, the inhibition in series [17] was -10%; in [21], 0%. The Activity entry in [2], in series [5], in series [8], in [12], in [20] and in [22] was “Non-Toxic” throughout. Moreover, the AUC in series [6] stood at 76.4 µM·h; in series [15], 26.9 µM·h. Besides, the remaining at 2 h, 10 µM in series [9] was 105%; in series [18], 98%. For the same compound, the Tmax in series [10] was 1.5 h. For the same compound, the IC50 in series [11] is 10 nM. Moreover, in series [13], the concentration at 120 h is 85 ng/g. In addition, the results for the Cmax in series [19] and in [23] were 12.6 µM and 6.9 µM, respectively.
